{"data": "Published values gathered from unrelated publications", "target": "SRSF protein kinase 3 (SRPK3, Homo sapiens, UniProt Q9UPE1)", "note": "Each line is one published result; the experiments were not run side by side."}
{"SMILES": "Cc1ccc(NC(=O)c2ccc(C)c(C(F)(F)F)c2)cc1C#Cc1nn(C2CCC(O)CC2)c2ncnc(N)c12 (centres unmarked)", "assay": "cell-free assay", "conditions": "10 µM", "quantity": "remaining signal", "result": "56%"}
{"SMILES": "Cn1c2c(c3ccccc31)C(C#N)C(C)(C)NC2=O (centres unmarked)", "assay": "thermal stability, DSF", "conditions": "10 µM", "quantity": "ΔTm", "result": "0.2 °C"}
{"SMILES": "O=C(Nc1ccc(Oc2ccc(F)cc2)cc1)N1CCc2ncccc2[C@H]1c1ccc(F)cc1", "assay": "cell-free assay, competition with immobilised ligand", "conditions": "1 µM", "quantity": "remaining binding", "result": "100%"}
{"SMILES": "CCOc1cc(-c2nncn2C)ccc1Nc1ncc2cc(C)nc(NCC(C)(C)C)c2n1", "assay": "enzyme activity, inhibitor, FRET", "conditions": "1 µM", "quantity": "inhibition", "result": "< 15%"}
{"SMILES": "CN(C)C(=O)Cn1cc(-c2nc(C3(c4ccc(-c5cnc(N)nc5)cc4)CC3)no2)cn1", "assay": "cell-free assay, competition with immobilised ligand", "conditions": "1 µM", "quantity": "remaining binding", "result": "100%"}
{"SMILES": "CCN(CC)CCNC(=O)c1c(C)[nH]c(/C=C2\\C(=O)Nc3ccc(F)cc32)c1C", "assay": "enzyme activity, inhibitor", "conditions": "0.3 µM", "quantity": "inhibition", "result": "-4%"}
{"SMILES": "Cc1ccc(C(=O)Nc2ccc(CN3CCN(C)CC3)c(C(F)(F)F)c2)cc1C#Cc1cnc2cccnn12", "assay": "enzyme activity, inhibitor", "conditions": "23.5 nM", "quantity": "remaining activity", "result": "96%"}
{"SMILES": "CCCS(=O)(=O)Nc1ccc(F)c(C(=O)c2c[nH]c3ncc(-c4ccc(Cl)cc4)cc23)c1F", "assay": "enzyme activity, inhibitor", "conditions": "1 µM", "quantity": "inhibition", "result": "< 10%"}
{"SMILES": "CN1CC(Oc2cnc(C#N)cc2-c2ccn3nc(NC(=O)C4CC4)cc3c2)C1", "assay": "enzyme activity, inhibitor", "conditions": "1 µM", "quantity": "inhibition", "result": "-3%"}
{"SMILES": "Cn1c2c(Cl)c(Cl)ccc2c2cc[nH]c(=O)c21", "assay": "thermal stability, DSF", "conditions": "10 µM", "quantity": "ΔTm", "result": "0.2 °C"}
{"SMILES": "CC(=O)Nc1c(C(C)=O)c(=O)n(C)c2nc(-c3ccc(Cl)cc3Cl)c(-c3ccc(Cl)cc3)cc12", "assay": "cell-free assay, competition with immobilised ligand", "conditions": "1 µM", "quantity": "remaining binding", "result": "100%"}
{"SMILES": "CC(C)(C)c1nc2c(s1)c1nc(N)ncc1c1ccc(NS(=O)(=O)c3c(F)cccc3F)c(F)c12", "assay": "enzyme activity, inhibitor, radiometric", "conditions": "1 µM", "quantity": "remaining activity", "result": "97%"}
{"SMILES": "CC1=C(C#N)[C@@H](c2ccc3[nH]nc(C)c3c2)C(C#N)=C(c2ccc(Cl)cc2)N1", "assay": "cell-free assay, competition with immobilised ligand", "conditions": "1 µM", "quantity": "remaining binding", "result": "100%"}
{"SMILES": "Nc1ncnc2occ(-c3ccc(NC(=O)Nc4cc(C(F)(F)F)ccc4F)cc3)c12", "assay": "cell-free assay, inhibitor", "conditions": "20 µM", "quantity": "remaining signal", "result": "88%"}
{"SMILES": "Cc1ccc(Nc2nccc(N(C)c3ccc4c(C)n(C)nc4c3)n2)cc1S(N)(=O)=O", "assay": "enzyme activity, inhibitor", "conditions": "10 µM", "quantity": "inhibition", "result": "3%"}
{"SMILES": "COc1cc2ncnc(Nc3ccc(Oc4ccccc4)c(C)c3C)c2cc1OC", "assay": "enzyme activity, inhibitor", "conditions": "1 µM", "quantity": "inhibition", "result": "5%"}
{"SMILES": "O=C(NS(=O)(=O)c1ccc(NCC2CCOCC2)c([N+](=O)[O-])c1)c1ccc(N2CCN(Cc3ccc(C(F)(F)F)cc3-c3ccc(Cl)cc3)CC2)cc1Oc1cnc2[nH]ccc2c1", "assay": "cell-free assay, competition with immobilised ligand", "conditions": "1 µM", "quantity": "remaining binding", "result": "100%"}
{"SMILES": "Cn1c2c(c3ccc(Cl)c(Cl)c31)C(C#N)C1(CCN(C(=O)OC(C)(C)C)CC1)NC2=O (racemic)", "assay": "thermal stability, DSF", "conditions": "10 µM", "quantity": "ΔTm", "result": "0 °C"}
{"SMILES": "CNCc1ccccc1-c1csc([C@H](C)Nc2nc(C)nc3cc(OC)c(OC)cc23)c1", "assay": "cell-free assay, competition with immobilised ligand", "conditions": "1 µM", "quantity": "remaining binding", "result": "89%"}
{"SMILES": "CNC(=O)c1cc(Oc2ccc(NC(=O)Nc3ccc(Cl)c(C(F)(F)F)c3)cc2)ccn1", "assay": "enzyme activity, inhibitor", "conditions": "10 µM", "quantity": "inhibition", "result": "60%"}
